Converted amounts (≈) assume the structure as drawn.
Key:
A549 = assay: Cytotoxicity against human A549 cells after 7 days; type: functional; conditions: A549, 168 h, read-out: ED50 (the source's name)
Summary of the method: (§1)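 This was a seven-day in vitro cytotoxicity test run under standard protocols on three solid tumor lines: A-549 (human lung carcinoma), MCF-7 (human breast carcinoma) and HT-29 (human colon adenocarcinoma). Adriamycin was the positive control.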

MCF7 = assay: Cytotoxicity against human MCF7 cells after 7 days; type: functional; conditions: MCF7, 168 h, read-out: ED50 (the source's name); summary of the method: as §1
[1] = Toxicity in brine shrimp larvae; type: organism-based; conditions: artemia, in vivo
[2] = system: Agrobacterium tumefaciens; assay: Antitumor activity against Agrobacterium tumefaciens-induced crown gall tumors in potato by disk test relative to control; type: functional
Summary of the method: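 Crown gall tumors on potato discs were scored, and the read-out was % inhibition relative to control. The assay was run in-house.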

HT-29 = assay: Cytotoxicity against human HT-29 cells after 7 days; type: functional; conditions: HT-29, 168 h, read-out: ED50 (the source's name); summary of the method: as §1

## Oc1cccc(CCCCCCCCCCCCc2ccccc2)c1
A549
  EC50: 1.85 µg/mL (≈ 5.46 µM)
MCF7
  EC50: 2.09 µg/mL (≈ 6.17 µM)
[1]
  LC50: 1.37 µg/mL (≈ 4.05 µM)
[2]
  T/C: 39%
HT-29
  EC50: 2.62 µg/mL (≈ 7.74 µM)

## Oc1cccc(CCCCCCCCCCc2ccccc2)c1
A549
  EC50: 35 µg/mL (≈ 113 µM)
MCF7
  EC50: 7.76 µg/mL (≈ 25 µM)
[1]
  LC50: 0.45 µg/mL (≈ 1.45 µM)
[2]
  T/C: 54%
HT-29
  EC50: 28.6 µg/mL (≈ 92.1 µM)

## Oc1cc(O)cc(CCCCCCCCCCc2ccccc2)c1
A549
  EC50: 3.49 µg/mL (≈ 10.7 µM)
MCF7
  EC50: 2.69 µg/mL (≈ 8.24 µM)
[1]
  LC50: 0.47 µg/mL (≈ 1.44 µM)
[2]
  T/C: 62%
HT-29
  EC50: 3.24 µg/mL (≈ 9.92 µM)

## O=C(O)c1c(O)cccc1CCCCCCCCCCCCc1ccccc1
A549
  EC50: 15 µg/mL (≈ 39.2 µM)
MCF7
  EC50: 3.06 µg/mL (≈ 8 µM)
[1]
  LC50: 1.24 µg/mL (≈ 3.24 µM)
[2]
  T/C: 61%
HT-29
  EC50: 2.98 µg/mL (≈ 7.79 µM)

## CC(=O)c1c(O)cc(O)cc1CCCCCCCCCCc1ccccc1
A549
  EC50: 3.22 µg/mL (≈ 8.74 µM)
MCF7
  EC50: 2.87 µg/mL (≈ 7.79 µM)
[1]
  LC50: 0.18 µg/mL (≈ 0.488 µM)
[2]
  T/C: 30%
HT-29
  EC50: 4.47 µg/mL (≈ 12.1 µM)

## Oc1cc(O)cc(CCCCCCCCCCCCc2ccccc2)c1
A549
  EC50: 3.26 µg/mL (≈ 9.2 µM)
MCF7
  EC50: 1.84 µg/mL (≈ 5.19 µM)
[1]
  LC50: 0.33 µg/mL (≈ 0.931 µM)
[2]
  T/C: 45%
HT-29
  EC50: 2.87 µg/mL (≈ 8.1 µM)

## COc1ccc(-c2coc3cc(O)cc(O)c3c2=O)cc1 [BIOCHANIN]
A549
  EC50: 19.8 µg/mL (≈ 69.5 µM)
MCF7
  EC50: 5.49 µg/mL (≈ 19.3 µM)
[1]
  LC50: 107 µg/mL (≈ 376 µM)
[2]
  T/C: 54%
HT-29
  EC50: 28.4 µg/mL (≈ 99.8 µM)

## CCCCCCCCCCCCCCCc1cc(O)cc(O)c1 [CARDOL]
A549
  EC50: 2.37 µg/mL (≈ 7.39 µM)
MCF7
  EC50: 2.41 µg/mL (≈ 7.52 µM)
[1]
  LC50: 7.65 µg/mL (≈ 23.9 µM)
[2]
  T/C: 41%
HT-29
  EC50: 3.25 µg/mL (≈ 10.1 µM)

## COc1cccc2c1C(=O)c1c(O)c3c(c(O)c1C2=O)C[C@@](O)(C(=O)CO)C[C@@H]3O[C@H]1C[C@H](N)[C@H](O)[C@H](C)O1 [DOXORUBICIN]
A549
  EC50: 0.00148 µg/mL (≈ 0.00272 µM)
MCF7
  EC50: 0.147 µg/mL (≈ 0.27 µM)
HT-29
  EC50: 0.00669 µg/mL (≈ 0.0123 µM)

## COc1ccc(-c2coc3cc(O)ccc3c2=O)cc1 [FORMONONETIN]
A549
  EC50: 2.87 µg/mL (≈ 10.7 µM)
MCF7
  EC50: 1.96 µg/mL (≈ 7.31 µM)
[1]
  LC50: 22.7 µg/mL (≈ 84.6 µM)
[2]
  T/C: 79%
HT-29
  EC50: 6.43 µg/mL (≈ 24 µM)

## Oc1cccc(CCCCCCCCC[C@H](O)c2ccccc2)c1 [KNEGLOMERATANOL]
A549
  EC50: 5.99 µg/mL (≈ 18.3 µM)
MCF7
  EC50: 2.32 µg/mL (≈ 7.11 µM)
[1]
  LC50: 0.21 µg/mL (≈ 0.643 µM)
[2]
  T/C: 29%
HT-29
  EC50: 9.33 µg/mL (≈ 28.6 µM)

## CC(=O)c1c(O)cc(O)cc1CCCCCCCCc1ccccc1 [KNEGLOMERATANONE A]
A549
  EC50: 3.89 µg/mL (≈ 11.4 µM)
MCF7
  EC50: 3.44 µg/mL (≈ 10.1 µM)
[1]
  LC50: 0.37 µg/mL (≈ 1.09 µM)
[2]
  T/C: 38%
HT-29
  EC50: 18.8 µg/mL (≈ 55.3 µM)

## CCCCCCCCCCCCCc1cc(O)cc(O)c1C(C)=O [KNEGLOMERATANONE B]
A549
  EC50: 2.3 µg/mL (≈ 6.88 µM)
MCF7
  EC50: 1.12 µg/mL (≈ 3.35 µM)
[1]
  LC50: 1.92 µg/mL (≈ 5.74 µM)
[2]
  T/C: 38%
HT-29
  EC50: 6.56 µg/mL (≈ 19.6 µM)

From ChEMBL document CHEMBL1149048, “Kneglomeratanol, kneglomeratanones A and B, and related bioactive compounds from Knema glomerata” (J Nat Prod, 1994)
